Compounds with a hit are over-represented: about 4.9% of the library has one in this group of screens.
STAT3 activator: increases IL-6 driven STAT3 reporter signal. U3A cells, IL-6 STAT3-luciferase reporter, luminescence; 100% = signal with IL-6 EC80 alone. activation (% of control), % at 5.6 µM. actives 0.91% (n = 190,000). AID 871;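 active = activation above the screen-wide mean of compound activation plus 3 SD, cut at about 130% in these data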
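Material: human STAT1-deficient U3A cells with stable STAT3-luciferase reporter / Probe or stimulus: IL-6 stimulus at 33 ng/mL final / Schedule: 1 h compound pre-exposure, 6 h IL-6 stimulation, 37 °C / Technique: luminescence / Read-out basis: percent of IL-6-only median luminescence / Control set: IL-6-only high control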
APP 5'UTR act: APP 5'UTR luciferase reporter activation. SH-SY5Y APP 5'UTR luciferase reporter, luminescence; zero percent = DMSO vehicle wells. activation, % at 2 µM. actives 1% (n = 190,000);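 active = activation above a set limit, based on mean plus 3 SD of controls, cut at about 140% in these data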
STAT3 inh: reduces IL-6 driven STAT3 reporter signal | inhibition, % at 5.5 µM | AID 862 | U3A cells, IL-6 STAT3-luciferase reporter, luminescence; host cell line lacks STAT1 | actives 0.89% (n = 190,000);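 active = inhibition above the mean inhibition across all screened compounds plus 3 SD, cut at about 44% in these data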
STAT1 inh-1: STAT1 signaling inhibition; NIH 3T3 STAT1-luciferase reporter, IFN-gamma, luminescence; inhibition, % at 5.5 µM; actives 0.35% (n = 200,000); AID 920;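 active = inhibition above a set limit, the mean inhibition across all tested compounds plus 3 SD, cut at about 34% in these data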
STAT1 act: increases IFN-gamma driven STAT1 reporter signal; NIH 3T3 STAT1-luciferase reporter, luminescence; 100% = IFN-gamma alone, no compound; activation (% of control), % at 5.5 µM; actives 2.6% (n = 200,000);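 active = activation above the screen-wide mean activation plus 3 SD, cut at about 130% in these data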
NF-kB neuron act: raises NF-kB expression in human neuronal cells; NF-kB reporter expression; hits give high values; fold change at 12.5 µM; actives 1.6% (n = 190,000); AID 1239; in the data active = fold change above about 3.3
STAT1 inh-2: confirmation of STAT1 signaling inhibitors | shares compounds with STAT1 inh-1 | NIH 3T3 STAT1-luciferase reporter, IFN-gamma, luminescence | inhibition, % at 5.5 µM | actives 55% (n = 200) | AID 1263;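 active = triplicate mean inhibition exceeding the hit cutoff computed for the primary STAT1 screen, cut at about 35% in these data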
NFkB inh STAT1ct: inhibits NF-kappaB, counter-screen to STAT1 inhibitors; shares compounds with STAT1 inh-1; inhibition, % at 5.7 µM; AID 1303; actives 30% (n = 200); HEK293T NF-kB luciferase reporter, TNF-alpha induced, luminescence;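 active = inhibition above the mean of solvent-only control wells plus 3 SD of those wells, cut at about 15% in these data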
STAT3 inh STAT1c: inhibits STAT3, counter-screen to STAT1 inhibitors | shares compounds with STAT1 inh-1 | U3A cells, IL-6 STAT3 luciferase reporter, luminescence; cells lacking STAT1 | inhibition, % at 5.7 µM | actives 20% (n = 200);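 active = inhibition above the mean of solvent-only control wells plus 3 SD, set per campaign, cut at about 25% in these data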
A number is an active result; - = inactive; . = no result given.

SMILES | STAT3 activator | APP 5'UTR act | STAT3 inh | STAT1 inh-1 | STAT1 act | NF-kB neuron act | STAT1 inh-2 | NFkB inh STAT1ct | STAT3 inh STAT1c
COc1ccc(COC(=O)NNC(=O)c2ccc(OC)cc2)cc1 | - | - | - | - | - | - | . | . | .
O=C(CSc1nc2ccccc2c(=O)[nH]1)c1ccc(O)cc1O | - | - | - | 64.1 | - | - | 43.4 | - | -
O=C(O)c1cc(/C=C/c2ccc(N3CCOCC3)cc2)nc2ccccc12 | - | - | - | 39.0 | - | - | - | 38.0 | -
CC(C)CNC(=O)COC(=O)c1c2c(nc3ccccc13)/C(=C/c1cccs1)CC2 | - | - | - | 38.5 | - | - | - | - | -
C=CCOC(=O)C1=C[C@@H](c2cn(C(C)=O)c3ccccc23)C[C@@H](OCCCCO)O1 | . | - | . | - | - | - | - | - | -
Oc1ccc(Oc2ccc3c(C(F)(F)F)cc(C(F)(F)F)nc3n2)cc1 | - | - | - | 61.5 | - | - | 53.6 | 22.6 | -
Cc1cc(C(=O)CSc2nncs2)c(C)n1-c1c(C)n(C)n(-c2ccccc2)c1=O | - | - | - | - | - | - | . | . | .
Cn1c(-c2ccccc2)c(C(=O)CCl)c2ccccc21 | - | - | - | 36.6 | - | - | 35.8 | 39.5 | -
CN=CC1=C(O)c2ccccc2C1=O | - | - | - | - | - | - | . | . | .
Cc1ccc(CN2CCN(C3CCCC3)C(CCO)C2)s1 (configuration not stated) | - | - | - | - | - | - | . | . | .
Cc1cccc(NC(=O)c2ccccn2)c1C | - | - | - | - | - | - | . | . | .
Cc1ccc2sc(-c3ccc(NC(=O)/C=C\C(=O)O)cc3)nc2c1 | - | 197.0 | - | 43.0 | - | 5.43 | - | - | -
CCOc1cc(-c2noc(N)c2C#N)cc(OCC)c1OCC | - | - | - | 39.6 | - | - | 42.4 | - | -
Cc1cccc(C(=O)N2CCN=C2SCc2ccc([N+](=O)[O-])cc2)c1 | - | - | - | - | - | - | . | . | .
CCOc1ccc(S(=O)(=O)Nc2cccc(C)c2)c2cccnc12 | - | - | - | 37.3 | - | - | - | - | -
O=C(N/N=C/c1cn(-c2ccccc2)nc1-c1cccs1)c1ccncc1 | - | - | - | - | - | - | . | . | .
CN1CCN(Cc2nc3ccccc3c(=O)n2Cc2nc(-c3ccc4ccccc4c3)cs2)CC1 | - | - | - | 45.4 | - | 15.9 | 40.5 | - | -
O=C(Nc1nnc(CSCc2ccc(F)cc2)s1)c1ccc([N+](=O)[O-])cc1 | - | - | - | - | - | - | . | . | .
CC1CCCN(C(=O)CSc2cnc3ccccc3n2)C1 (configuration not stated) | - | - | - | - | - | - | . | . | .
CNC(=O)c1cc2c(=O)n3cccc(C)c3nc2n(C(C)C)c1=N | - | - | - | - | - | - | . | . | .
Cc1cccc(N=C2NN=C(c3c(C)[nH]c4ccccc34)CS2)c1 | - | - | - | - | - | - | . | . | .
Cc1ccc(NC(=S)N(CCCN2CCOCC2)Cc2cccnc2)cc1C | - | - | - | - | - | - | . | . | .
O=C(c1ccc(Cl)cc1)N1CCN(c2ccnc3cc(Cl)ccc23)CC1 | - | - | - | 48.3 | - | - | 46.7 | - | -
COc1ccc(C(=O)/C(C#N)=N/Nc2cccc([N+](=O)[O-])c2)cc1 | - | - | - | 44.1 | - | - | - | - | -
CCOC(=O)c1c(C)sc2c1N(C(=O)CCl)c1cc(Cl)ccc1S2 | - | - | - | 36.1 | - | - | 40.1 | 30.3 | -
CCOC(=O)c1sc(N(Cc2ccccc2)C(=O)COC(=O)c2ccc(O)cc2)nc1C | - | - | - | 57.8 | - | - | 59.5 | 56.9 | -
COc1ccc(CCNc2ncnc3cc(OC)c(OC)cc23)cc1OC | - | - | - | 35.4 | - | - | 35.9 | - | -
Cc1cccc(-c2nnc3n2N=C(c2ccccc2)CS3)c1 | - | - | - | - | - | - | . | . | .

Source: PubChem (several laboratories)
